Activity calls are given as the source filed them. No cut-off for these calls is given here. Where a SMILES comes first, the peptide text is derived from it. Bridges are numbered along the chain shown (N, C = ends). Roman numbers before positions name the chains, in order. [ ]: non-standard residue; d: D form. The star is where a group is joined. 5TAMRA = CN(C)c1ccc2c(c1)Oc1cc(N(C)C)ccc1C21OC(=O)c2cc(C(=O)*)ccc21; Cha = N[C@@H](CC1CCCCC1)C(=O)O
Experiments:
[1] = Drug uptake in mitochondria of human HeLa cells transfected with Drp1-eGFP at 100 nM incubated for 3 hrs by confocal microscopy; format: ADME; conditions: 0.1 µM
[2] = Drug uptake in CCCP-damaged mitochondria of human HeLa cells at 100 nM by MitoTracker probe based assay; format: ADME; conditions: 16 min, 0.1 µM, TDE = time-dependent effect
How it was run: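 HeLa cells given TAMRA-labelled peptide 100 nM for 3 h with MitoTracker staining; mitochondria damaged with 20 μM CCCP (30 min) or by CCCP during time-lapse confocal imaging. Red/green Pearson r calculated.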

[3] = Drug localization in endosomes of human HeLa cells expressing endosome markers at 100 nM incubated for 3 hrs by GFP based analysis; format: ADME, subcellular; conditions: 0.1 µM
How it was run: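 HeLa cells expressing early-endosome GFP marker (16 h) given TAMRA-labelled peptide 100 nM for 3 h plus LysoTracker 50 nM; confocal imaging with Pearson correlation.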

[4] = Drug localization in CCCP-damaged mitochondria of human HeLa cells at 100 nM incubated for 3 hrs by NAO probe based assay; format: ADME; conditions: 0.1 µM
How it was run: (§1)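 HeLa cells given TAMRA-labelled peptide 100 nM for 3 h and cardiolipin stained with NAO (100 nM, 1 h), with or without 20 μM CCCP for 30 min; LysoTracker 50 nM. Confocal images, Pearson r from five independent images (63×) per condition.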

Mus musculus [5] = experiment: Protection against […] C57BL/6 mouse model assessed as increase in IL-10 mRNA level at 1 mg/kg, ip administered thrice a week prior to induction of bilateral ischemia-reperfusion injury measured after 6 days by qPCR analysis; format: functional, organism-based; conditions: time 6.0 day
Epithelial cell [6] = experiment: Inhibition of H2O2-induced apoptosis in human tubular epithelial cells at 10 to 100 nM by Annexin V-FITC/PI staining based flow cytometry; format: functional; conditions: dose 10-100 nM
How it was run: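 hTECs exposed to H2O2 0.5 mM; annexin V-FITC/propidium iodide staining 15 min at room temperature in the dark, apoptosis and necrosis percentages by flow cytometry.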

Mus musculus [7] = experiment: Protection against […] C57BL/6 mouse model assessed as decrease in serum creatinine level at 1 mg/kg, ip measured after 23 hrs; format: functional, organism-based
[8] = Drug uptake in human HeLa cells at 100 nM incubated for 3 hrs in presence of M-beta-CD by FACS analysis; format: ADME, cell-based; conditions: 0.1 µM
How it was run: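 HeLa cells pretreated 30 min with the endocytosis inhibitor (methyl-β-cyclodextrin for cholesterol depletion), then given 100 nM TAMRA-labelled peptide for 3 h and analysed by FACS.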

HeLa [9] = experiment: Induction of H2O2-reduced mitochondrial membrane potential in human HeLa cells incubated for 3 hrs followed by H2O2 addition for 1 hr by fluorescence based analysis; format: functional, cell-based; conditions: dose 10-30 nM, time 4.0 hrs
How it was run: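 HeLa cells given peptide 3 h then 1 mM H2O2 for 1 h; TMRE 600 nM for 15 min, washed, fluorescence read in HBSS at 37 °C (Ex/Em 525/575 nm).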

Mus musculus [10] = experiment: Protection against […] C57BL/6 mouse model assessed as reduction in serum creatinine level at 1 mg/kg, ip administered thrice a week prior to induction of bilateral ischemia-reperfusion injury measured after 6 days; format: functional, organism-based; conditions: time 6.0 day
Mus musculus [11] = experiment: Protection against […] C57BL/6 mouse model assessed as increase in NQO-1 mRNA level at 1 mg/kg, ip administered thrice a week prior to induction of bilateral ischemia-reperfusion injury measured after 6 days by qPCR analysis; format: functional, organism-based; conditions: time 6.0 day
Mus musculus [12] = experiment: Protection against colistin-induced nephrotoxicity in C57BL/6 mouse model assessed as appearance of cristae formation in mitochondria of kidney at 1 mg/kg, ip administered once every other day measured after 7 days by TEM analysis; format: functional, organism-based; conditions: time 7.0 day
How it was run: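 Male C57BL/6 mice, 7 weeks, given colistin 20 mg/kg sc daily for 7 days with peptide 1 mg/kg ip once every other day, n = 5 per group; kidney mitochondria examined by TEM.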

[13] = Toxicity in C57BL/6 mouse model of colistin-induced nephrotoxicity assessed as animal survival at 1 mg/kg, ip administered once every other day measured for 7 days; format: organism-based; conditions: in vivo, 168 h, time 7 day
How it was run: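 Male C57BL/6 mice got colistin 20 mg/kg SC daily for 7 days, with peptide 1 mg/kg intraperitoneally every other day; groups of n = 5. Survival was tracked by Kaplan–Meier and compared by log-rank (Mantel–Cox) test.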

HeLa [14] = experiment: Induction of CCCP-reduced ATP production in human HeLa cells incubated for 3 hrs followed by CCCP addition measured after 1 hr by luminescence based analysis; format: functional, cell-based; conditions: dose 5-20 nM, time 4.0 hrs
How it was run: (§2)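 Cellular ATP measured by luminescence with an ATP detection kit after peptide pretreatment.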

[15] = Drug localization in mitochondria of human tubular epithelial cells upto 100 nM by MitoTracker probe based assay; format: ADME; conditions: epithelial cell, 0.1 µM
HeLa [16] = experiment: Reversal of H2O2-induced mitochondrial damage in human HeLa cells assessed as formation of long cristae at 50 to 100 nM preincubated for 2 hrs followed by H2O2 addition for 2 hrs by TEM analysis; format: functional, cell-based; conditions: dose 50-100 nM, time 4.0 hrs
How it was run: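 HeLa cells were pretreated with 50 or 100 nM peptide for 2 h, then exposed to 0.5 mM H2O2 for 2 h. They were fixed in Karnovsky's fixative (pH 7.2), postfixed in osmium, embedded in Spurr's resin and stained with uranyl acetate/lead citrate for TEM. Cristae longer than 0.5 μm were counted from at least 50 mitochondrial images.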

HeLa [17] = experiment: Induction of antimycin A-reduced ATP production in human HeLa cells incubated for 3 hrs followed by antimycin A addition measured after 3 hrs by luminescence based analysis; format: functional, cell-based; conditions: dose 10-20 nM, time 6.0 hrs; how it was run: as §2
HeLa [18] = experiment: Cytoprotective activity against CCCP-induced cell death in human HeLa cells assessed as increase in cell survival measured for 4 hrs by fluorescence based analysis; format: functional
Mus musculus [19] = experiment: Protection against […] C57BL/6 mouse model assessed as reduction in inflammatory cell infiltration at 1 mg/kg, ip administered thrice a week prior to induction of bilateral ischemia-reperfusion injury measured after 6 days by IHC analysis; format: functional, organism-based; conditions: time 6.0 day
[20] = Drug localization in cytosol of human HeLa cells at 100 nM incubated for 3 hrs in presence of CCCP by NAO probe based analysis; format: ADME, subcellular; conditions: 0.1 µM; how it was run: as §1
Mus musculus [21] = experiment: Protection against […] C57BL/6 mouse model assessed as decrease in serum BUN level at 1 mg/kg, ip measured after 23 hrs; format: functional, organism-based
Epithelial cell [22] = experiment: Reversal of H2O2-induced IL-18 mRNA level in human tubular epithelial cells at 10 to 100 nM by qPCR analysis; format: functional, cell-based; conditions: dose 10-100 nM
Mitochondria = experiment: Inhibition of antimycin A-induced mitochondrial ROS generation in human HeLa cells incubated for 190 mins followed by antimycin A addition measured after 90 mins by MitoSOX probe based analysis; format: functional; conditions: dose lower […], dose upper 10.0 nM
How it was run: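 HeLa cells seeded, stained 24 h later with MitoSOX 5 μM for 10 min, washed, HBSS, read on plate reader at 37 °C (Ex/Em 510/580 nm).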

**Q.** Which Drug uptake [1] does the source give for CC(=O)N[C@@H](CC1CCCCC1)C(=O)N[C@H]1CSSC[C@@H](C(=O)N[C@@H](CCCNC(=N)N)C(N)=O)NC(=O)[C@H](CC2CCCCC2)NC(=O)[C@H](CCCNC(=N)N)NC(=O)[C@H](CCCNC(=N)N)NC(=O)[C@H](CC2CCCCC2)NC(=O)[C@H](CC(C)C)NC(=O)[C@H](CCCNC(=N)N)NC(=O)[C@@H](NC(=O)[C@H](CC2CCCCC2)NC(=O)c2ccc3c(c2)C(=O)OC32c3ccc(N(C)C)cc3Oc3cc(N(C)C)ccc32)CSSC[C@@H](C(=O)N[C@@H](CCCNC(=N)N)C(N)=O)NC(=O)[C@H](CC2CCCCC2)NC(=O)[C@H](CCCNC(=N)N)NC(=O)[C@H](CCCNC(=N)N)NC(=O)[C@H](CC2CCCCC2)NC(=O)[C@H](CC(C)C)NC(=O)[C@H](CCCNC(=N)N)NC1=O (I: Ac-[Cha]CRL[Cha]RR[Cha]CR-NH2 / II: 5TAMRA-[Cha]CRL[Cha]RR[Cha]CR-NH2; disulfide I:2-II:9, I:9-II:2) here?
**A.** The Drug uptake was “Active”.

**Q.** And the Drug uptake [2]?
**A.** Its Drug uptake is “Tde”.

**Q.** And the Drug uptake [3]?
**A.** The Drug uptake was “Not Active”.

**Q.** And the Drug uptake [4]?
**A.** The Drug uptake was “Active”.

**Q.** And the Activity (Mus musculus [5])?
**A.** The Activity was “Active”.

**Q.** What about the inhibition (Epithelial cell [6]) of the same molecule?
**A.** Its inhibition is “Active”.

**Q.** And the Activity (Mus musculus [7])?
**A.** The Activity was “Active”.

**Q.** And the Drug uptake [8]?
**A.** The Drug uptake was “Not Active”.

**Q.** And the Activity (HeLa [9])?
**A.** Its Activity is “Dose-Dependent Effect”.

**Q.** What about the Activity (Mus musculus [10]) of the same molecule?
**A.** Its Activity is “Active”.

**Q.** What about the Activity (Mus musculus [11]) of the same molecule?
**A.** The Activity was “Active”.

**Q.** What about the Activity (Mus musculus [12]) of the same molecule?
**A.** Its Activity is “Active”.

**Q.** What about the Activity [13] of the same molecule?
**A.** Its Activity is “Non-Toxic”.

**Q.** What about the Activity (HeLa [14]) of the same molecule?
**A.** The Activity was “Dose-Dependent Effect”.

**Q.** And the Drug uptake [15]?
**A.** Its Drug uptake is “Active”.

**Q.** What about the Activity (HeLa [16]) of the same molecule?
**A.** Its Activity is “Active”.

**Q.** What about the Activity (HeLa [17]) of the same molecule?
**A.** Its Activity is “Dose-Dependent Effect”.

**Q.** What about the Activity (HeLa [18]) of the same molecule?
**A.** Its Activity is “Active”.

**Q.** And the Activity (Mus musculus [19])?
**A.** Its Activity is “Active”.

**Q.** What about the Drug uptake [20] of the same molecule?
**A.** Its Drug uptake is “Active”.

**Q.** And the Activity (Mus musculus [21])?
**A.** The Activity was “Active”.

**Q.** What about the Activity (Epithelial cell [22]) of the same molecule?
**A.** Its Activity is “Active”.

**Q.** And the inhibition (Mitochondria)?
**A.** Its inhibition is “Dose-Dependent Effect”.
